In ChEMBL document CHEMBL1154742, “Modular synthesis and in vitro and in vivo antimalarial assessment of C-10 pyrrole mannich base derivatives of artemisinin” (J Med Chem, 2010):
pIC50: −log10 of the molar value.

Experiments:
Plasmodium falciparum [1] = test: Antimalarial activity against chloroquine-sensitive Plasmodium falciparum 3D7 assessed as growth inhibition by [3H]hypoxanthine incorporation assay; format: functional, organism-based
Outline: (§1)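 Asynchronous P. falciparum culture (65-75% rings, 0.5% parasitemia) at 2.5% final hematocrit, with triplicate 3-fold drug dilutions (10.0 to 0.0041 μg/mL) in RPMI 1640 with 0.5% Albumax II, glucose, L-glutamine and 5 μM hypoxanthine. DMSO was ≤0.01% final. After 24 h at 37 °C in 5% CO2, [3H]hypoxanthine (0.2 μCi/well) was added for a further 24 h. Plates were frozen and harvested, incorporation counted by scintillation, and IC50 obtained by curve fitting.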

Plasmodium falciparum [2] = test: Antimalarial activity against chloroquine-sensitive Plasmodium falciparum 3D7 assessed as growth inhibition by [3H]hypoxanthine incorporation assay relative to artemisinin; format: functional
KB = test: Cytotoxicity against human KB cells after 72 hrs by alamar blue assay; format: cell-based
Outline: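 KB cells seeded at 4 × 10^4 cells/mL in RPMI 1640 with 10% heat-inactivated fetal calf serum and grown 24 h at 37 °C in 5% CO2. Compound dilution series added in triplicate for 72 h, with podophyllotoxin as positive control. AlamarBlue added for 2-4 h; fluorescence read at ex 530/em 585 nm and IC50 obtained by curve fitting.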

[3] = Therapeutic index, ratio of IC50 for human KB cells to IC50 for Plasmodium falciparum 3D7; format: cell-based; details: KB cells (cytotoxicity) versus Plasmodium falciparum 3D7, read-out: TI
Plasmodium falciparum [4] = test: Antimalarial activity against chloroquine-resistant Plasmodium falciparum K1 (Thailand) assessed as growth inhibition by [3H]hypoxanthine incorporation assay; format: functional, organism-based; outline: as §1
Plasmodium falciparum [5] = test: Antimalarial activity against chloroquine-resistant Plasmodium falciparum K1 (Thailand) assessed as growth inhibition by [3H]hypoxanthine incorporation assay relative to artemisinin; format: functional
Plasmodium berghei [6] = test: Antimalarial activity against Plasmodium berghei ANKA infected Swiss CD1 mice (Mus musculus) assessed as reduction of parasitemia at 30 mg/kg, perorally administered after 3 hrs of infection for 3 days measured on day 4 relative to control; format: functional; details: route oral
Outline: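 Male Swiss CD-1 mice (20 g) infected iv with 4 × 10^6 P. berghei ANKA-infected red cells on day 0, in groups of five. Compound was given orally in standard suspending vehicle (carboxymethylcellulose, benzyl alcohol, Tween 80, saline), 3 × 30 mg/kg, starting 3 h post-infection, once daily. Parasitemia was counted on Giemsa-stained smears on day 4 and expressed as % inhibition versus the untreated group mean.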

Plasmodium berghei [7] = test: Antimalarial activity against Plasmodium berghei ANKA infected NMRI mice (Mus musculus) assessed as reduction of parasitemia treated perorally for 3 days measured on day 4; format: functional; details: po
Plasmodium berghei [8] = test: Antimalarial activity against Plasmodium berghei ANKA infected NMRI mice (Mus musculus) assessed as mean survival time at 10 mg/kg, intraperitoneally 4 consecutive doses for 3 days measured on day 4 by FACS analysis; details: route intraperitoneal
Plasmodium berghei [9] = test: Antimalarial activity against Plasmodium berghei ANKA infected NMRI mice (Mus musculus) assessed as reduction of parasitemia at 10 mg/kg, intraperitoneally 4 consecutive doses for 3 days measured on day 4 by FACS analysis; details: ip

## CCN(CC)Cc1ccc([C@@H]2O[C@@H]3O[C@@]4(C)CC[C@H]5[C@H](C)CC[C@@H]([C@H]2C)[C@@]35OO4)[nH]1
Plasmodium falciparum [1]
  pIC50: 7.12
Plasmodium falciparum [2]
  Ratio IC50: 0.17

## C[C@H]1[C@H](c2ccc(CN3CCOCC3)[nH]2)O[C@@H]2O[C@@]3(C)CC[C@H]4[C@H](C)CC[C@@H]1[C@@]24OO3
Plasmodium falciparum [1]
  pIC50: 8.60
KB
  pIC50: 4.25
[3]
  selectivity ratio: 22600
Plasmodium falciparum [2]
  Ratio IC50: 2.84
Plasmodium falciparum [4]
  pIC50: 8.49
Plasmodium falciparum [5]
  Ratio IC50: 2.56
Plasmodium berghei [6]
  inhibition in vivo at 30 mg/kg: 100%
Plasmodium berghei [7]
  ED50: 2.11 mg/kg
  ED90: 4.3 mg/kg

## C[C@H]1[C@H](c2ccc(CN(C)C)[nH]2)O[C@@H]2O[C@@]3(C)CC[C@H]4[C@H](C)CC[C@@H]1[C@@]24OO3
Plasmodium falciparum [1]
  pIC50: 7.69
KB
  pIC50: 4.36
[3]
  selectivity ratio: 2130
Plasmodium falciparum [2]
  Ratio IC50: 0.62

## C[C@H]1[C@H](c2ccc(CN3CCS(=O)(=O)CC3)n2C)O[C@@H]2O[C@@]3(C)CC[C@H]4[C@H](C)CC[C@@H]1[C@@]24OO3
Plasmodium falciparum [1]
  pIC50: 8.66
KB
  pIC50: 4.17
[3]
  selectivity ratio: 31100
Plasmodium falciparum [2]
  Ratio IC50: 5.82
Plasmodium falciparum [4]
  pIC50: 8.45
Plasmodium falciparum [5]
  Ratio IC50: 2.3

## CO[C@H]1O[C@@H]2O[C@@]3(C)CC[C@H]4[C@H](C)CC[C@@H]([C@H]1C)[C@@]24OO3 [ARTEMETHER]
Plasmodium falciparum [1]
  pIC50: 8.38
Plasmodium falciparum [5]
  Ratio IC50: 2.41
Plasmodium berghei [6]
  inhibition in vivo at 30 mg/kg: 100%
Plasmodium berghei [7]
  ED90: 10.6 mg/kg

## C[C@H]1[C@H](c2ccc(CN(C)C)n2C)O[C@@H]2O[C@@]3(C)CC[C@H]4[C@H](C)CC[C@@H]1[C@@]24OO3
Plasmodium falciparum [1]
  pIC50: 7.50
Plasmodium falciparum [2]
  Ratio IC50: 0.4

## C[C@@H]1CC[C@H]2[C@@H](C)C(=O)O[C@@H]3O[C@@]4(C)CC[C@@H]1[C@]32OO4 [ARTEMISININ]
Plasmodium falciparum [1]
  pIC50: 7.89
KB
  pIC50: < 3.45
[3]
  selectivity ratio: > 27700
Plasmodium falciparum [4]
  pIC50: 8.09

## C[C@H]1[C@H](c2cccn2C)O[C@@H]2O[C@@]3(C)CC[C@H]4[C@H](C)CC[C@@H]1[C@@]24OO3
Plasmodium falciparum [1]
  pIC50: 8.28
KB
  pIC50: 4.22
[3]
  selectivity ratio: 11600
Plasmodium falciparum [2]
  Ratio IC50: 2.46
Plasmodium berghei [7]
  ED50: 4.5 mg/kg
  ED90: 8.5 mg/kg

## C[C@H]1[C@H](c2ccc(CN3CCCC3)n2C)O[C@@H]2O[C@@]3(C)CC[C@H]4[C@H](C)CC[C@@H]1[C@@]24OO3
Plasmodium falciparum [1]
  pIC50: 8.43
KB
  pIC50: 4.37
[3]
  selectivity ratio: 11400
Plasmodium falciparum [2]
  Ratio IC50: 3.46

## C[C@H]1[C@H](OC(=O)CCC(=O)O)O[C@@H]2O[C@@]3(C)CC[C@H]4[C@H](C)CC[C@@H]1[C@@]24OO3 [ARTESUNATE]
Plasmodium berghei [6]
  inhibition in vivo at 30 mg/kg: 100%
Plasmodium berghei [7]
  ED50: 3.23 mg/kg
  ED90: > 10 mg/kg
Plasmodium berghei [8]
  MSD: 8 days
Plasmodium berghei [9]
  inhibition in vivo at 10 mg/kg: 98%

## C[C@H]1[C@H](c2ccc(CN3CCCCC3)[nH]2)O[C@@H]2O[C@@]3(C)CC[C@H]4[C@H](C)CC[C@@H]1[C@@]24OO3
Plasmodium falciparum [1]
  pIC50: 7.23
KB
  pIC50: 3.84
[3]
  selectivity ratio: 2410
Plasmodium falciparum [2]
  Ratio IC50: 0.22

## CC(C)N1CCN(Cc2ccc([C@@H]3O[C@@H]4O[C@@]5(C)CC[C@H]6[C@H](C)CC[C@@H]([C@H]3C)[C@@]46OO5)[nH]2)CC1
Plasmodium falciparum [1]
  pIC50: 8.07
KB
  pIC50: 4.34
[3]
  selectivity ratio: 5330
Plasmodium falciparum [2]
  Ratio IC50: 1.51
Plasmodium falciparum [4]
  pIC50: 8.46
Plasmodium falciparum [5]
  Ratio IC50: 2.34
Plasmodium berghei [6]
  inhibition in vivo at 30 mg/kg: 90.5%
Plasmodium berghei [8]
  MSD: 6 days
Plasmodium berghei [9]
  inhibition in vivo at 10 mg/kg: 90%

## C[C@H]1[C@H](c2ccc(CN3CCN(C)CC3)[nH]2)O[C@@H]2O[C@@]3(C)CC[C@H]4[C@H](C)CC[C@@H]1[C@@]24OO3
Plasmodium falciparum [1]
  pIC50: 8.19
KB
  pIC50: 4.07
[3]
  selectivity ratio: 13100
Plasmodium falciparum [2]
  Ratio IC50: 1.97
Plasmodium falciparum [4]
  pIC50: 8.30
Plasmodium falciparum [5]
  Ratio IC50: 1.64
Plasmodium berghei [6]
  inhibition in vivo at 30 mg/kg: 97.7%
Plasmodium berghei [8]
  MSD: 7 days
Plasmodium berghei [9]
  inhibition in vivo at 10 mg/kg: 98%

## C[C@H]1[C@H](c2ccc(CN3CCCC3)[nH]2)O[C@@H]2O[C@@]3(C)CC[C@H]4[C@H](C)CC[C@@H]1[C@@]24OO3
Plasmodium falciparum [1]
  pIC50: 7.77
KB
  pIC50: 4.33
[3]
  selectivity ratio: 2780
Plasmodium falciparum [2]
  Ratio IC50: 0.76

## C[C@H]1[C@H](c2ccc(CN3CCSCC3)n2C)O[C@@H]2O[C@@]3(C)CC[C@H]4[C@H](C)CC[C@@H]1[C@@]24OO3
Plasmodium falciparum [1]
  pIC50: 8.14
KB
  pIC50: 3.86
[3]
  selectivity ratio: 19100
Plasmodium falciparum [2]
  Ratio IC50: 1.78

## CC(C)N1CCN(Cc2ccc([C@@H]3O[C@@H]4O[C@@]5(C)CC[C@H]6[C@H](C)CC[C@@H]([C@H]3C)[C@@]46OO5)n2C)CC1
Plasmodium falciparum [1]
  pIC50: 8.29
Plasmodium falciparum [2]
  Ratio IC50: 2.51
Plasmodium falciparum [4]
  pIC50: 8.08
Plasmodium falciparum [5]
  Ratio IC50: 0.99

## C[C@H]1[C@H](c2ccc(CN3CCC(N4CCCC4)CC3)n2C)O[C@@H]2O[C@@]3(C)CC[C@H]4[C@H](C)CC[C@@H]1[C@@]24OO3
Plasmodium falciparum [1]
  pIC50: 8.60
Plasmodium falciparum [2]
  Ratio IC50: 5.12
Plasmodium falciparum [4]
  pIC50: 8.14
Plasmodium falciparum [5]
  Ratio IC50: 1.12

## CCN(CC)CCCC(C)Nc1ccnc2cc(Cl)ccc12 (stereo not drawn) [CHLOROQUINE PHOSPHATE]
KB
  pIC50: 3.95

## C[C@H]1[C@H](c2ccc[nH]2)O[C@@H]2O[C@@]3(C)CC[C@H]4[C@H](C)CC[C@@H]1[C@@]24OO3
Plasmodium falciparum [1]
  pIC50: 8.13
KB
  pIC50: 4.20
[3]
  selectivity ratio: 8450
Plasmodium falciparum [2]
  Ratio IC50: 1.73

## C[C@H]1[C@H](c2ccc(CN3CCOCC3)n2C)O[C@@H]2O[C@@]3(C)CC[C@H]4[C@H](C)CC[C@@H]1[C@@]24OO3
Plasmodium falciparum [1]
  pIC50: 8.46
KB
  pIC50: 4.06
[3]
  selectivity ratio: 24600
Plasmodium falciparum [2]
  Ratio IC50: 3.66
Plasmodium falciparum [4]
  pIC50: 8.72
Plasmodium falciparum [5]
  Ratio IC50: 4.32
Plasmodium berghei [6]
  inhibition in vivo at 30 mg/kg: 100%
Plasmodium berghei [7]
  ED50: 1.77 mg/kg
  ED90: 5.2 mg/kg

## C[C@H]1[C@H](c2ccc(CN3CCCCC3)n2C)O[C@@H]2O[C@@]3(C)CC[C@H]4[C@H](C)CC[C@@H]1[C@@]24OO3
Plasmodium falciparum [1]
  pIC50: 8.21
KB
  pIC50: 4.41
[3]
  selectivity ratio: 6430
Plasmodium falciparum [2]
  Ratio IC50: 2.1

## C[C@H]1[C@H](c2ccc(CN3CCN(C)CC3)n2C)O[C@@H]2O[C@@]3(C)CC[C@H]4[C@H](C)CC[C@@H]1[C@@]24OO3
Plasmodium falciparum [1]
  pIC50: 8.19
KB
  pIC50: 4.02
[3]
  selectivity ratio: 14800
Plasmodium falciparum [2]
  Ratio IC50: 1.97
Plasmodium falciparum [4]
  pIC50: 8.42
Plasmodium falciparum [5]
  Ratio IC50: 2.16
Plasmodium berghei [6]
  inhibition in vivo at 30 mg/kg: 100%
Plasmodium berghei [7]
  ED50: 1.99 mg/kg
  ED90: 5.34 mg/kg
Plasmodium berghei [8]
  MSD: 9 days
Plasmodium berghei [9]
  inhibition in vivo at 10 mg/kg: 100%
